According to PubChem BioAssay AID504666 (Broad Institute, 2011):
Several values for one entry are separate records, joined by “and”; a condition that tells them apart may be missing. Equal entries are not always repeated. Records with an inconclusive call do not appear. Activity calls are given as the source filed them.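 How the source made its calls: active means compounds lowering the viability signal in every test, with half-maximal concentration at most ten times the top dose; inconclusive means mixed test calls, a flat partial drop, or a poor fit; inactive means all tests inactive.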

Key:
[1] = viability loss in shGFP HMLE line – cell-based, CellTiter-Glo luminescence, 72 h, dry powder, set 6, counter-screen for breast cancer stem cell project, dose response (AID 504666); settings: HMLE_sh_eGFP viability, CellTiter-Glo luminescence, 72 h
How it was run: (§1)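 System: HMLE_sh_eGFP cell line. Controls: DMSO-only neutral and puromycin positive controls on every plate. Times: compound exposure about 70-74 h at 37 °C, 5% CO2. Technique: CellTiter-Glo luminescence, reagent used at 1:3 dilution in PBS. Buffer or medium: serum-free culture medium for cell plating and exposure.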

[2] = test system: HMLE_sh_eGFP viability, CellTiter-Glo luminescence, 72 h; assay: as above
How it was run: as §1

Row | Compound | AC50 [2] | also measured
1 | CC(C)c1ccc(/C=C/C(=O)N(C)C2=NCCS2)cc1 |  | activity change, negative = toxicity ([1]; at 19.5 µM (top of the series)): -2.24% (inactive)
2 | CCc1ccc(/C=C/C(=O)NC2=NCCS2)cc1 | 28.3 µM | 
3 | COc1ccc(OCc2ccc(C(=O)Nc3nc(C)cs3)o2)c(F)c1 | 14.2 µM | 
4 | COc1ccc(/C=C/C(=O)NC2=NCCS2)c(OC)c1 |  | activity change, negative = toxicity ([1]; at 19.5 µM (top of the series)): -4.82% (inactive)
5 | CCOc1cccc(OCc2ccc(C(=O)Nc3nc(C)cs3)o2)c1 | 4.16 µM | 
6 | CC(C)NC(=O)c1ccc(COc2ccccc2)o1 |  | activity change, negative = toxicity ([1]; at 19.5 µM (top of the series)): 0.674% (inactive)
7 | Cc1csc(NC(=O)c2cocc2COc2ccccc2)n1 |  | activity change, negative = toxicity ([1]; at 30 µM (top of the series)): 8.46% (inactive)
8 | COc1ccc2nc(NC(=O)c3ccc(COc4ccccc4)o3)sc2c1 | 2.54 µM | 
9 | Cc1csc(NC(=O)c2ccc(COCc3ccccc3)o2)n1 | 10.5 µM | 
10 | Cc1ccc2cc(C(=O)NC3=NCCS3)n(C)c2c1 |  | activity change, negative = toxicity ([1]; at 30 µM (top of the series)): -2.52% (inactive)
11 | O=C(Nc1nc2c(Cl)cccc2s1)c1ccc(COc2ccccc2)o1 | 31.3 µM | 
12 | Cc1cc(Br)ccc1OCC(=O)N/N=C/c1ccc[nH]1 | 17.7 µM | 
13 | Cc1csc(NC(=O)c2ccc(COc3cccc(Cl)c3)o2)n1 | 9.15 µM | 
14 | Cc1csc(NC(=O)c2ccc(COc3cccc(Oc4ccccc4)c3)o2)n1 | 0.738 µM | 
15 | CC(C)Cc1ccc(/C=C/C(=O)NC2=NCCS2)cc1 | 1.07 µM | 
16 | CC(C)c1ccc(/C=C/C(=O)NC2=NCCS2)cc1 | 21.7 µM | 
17 | Cc1csc(NCc2ccc(COc3ccccc3)o2)n1 | 20.7 µM | 
18 | CCN(CC)C(=O)c1ccc(COc2ccccc2)o1 |  | activity change, negative = toxicity ([1]; at 19.5 µM (top of the series)): -2.12% (inactive)
19 | C/C(=C\C(=O)NC1=NCCS1)c1ccc(C)cc1 |  | activity change, negative = toxicity ([1]; at 19.5 µM (top of the series)): -6.97% (inactive)
20 | CC(C)c1ccc(/C=C/C(=O)Nc2cncs2)cc1 | 9.59 µM | 
21 | CC(C)c1ccc(C2CC2C(=O)NC2=NCCS2)cc1 (stereo not drawn) | 23.9 µM | 
22 | Cc1csc(NC(=O)c2ccc(COC(C)C)o2)n1 |  | activity change, negative = toxicity ([1]; at 19.5 µM (top of the series)): 7.01% (inactive)
23 | Cc1csc(NC(=O)c2ccc(CCc3ccccc3)o2)n1 | 5.68 µM | 
24 | C/C(=C\C(=O)NC1=NCCS1)c1ccc(CC(C)C)cc1 | 27.4 µM | 

Row | Compound | AC50 [2] | also measured
25 | Cc1csc(NC(=O)c2ccc(COC3CCCCC3)o2)n1 | 18.5 µM | 
26 | Cc1csc(NC(=O)c2ccc(COc3cccc(OC(F)(F)F)c3)o2)n1 | 0.667 µM | 
27 | COc1ccc(Cl)c(OCc2ccc(C(=O)Nc3nc(C)cs3)o2)c1 | 0.166 µM | 
28 | COc1ccc(OC)c2sc(NC(=O)c3ccc(COc4ccccc4)o3)nc12 |  | activity change, negative = toxicity ([1]; at 30 µM (top of the series)): -8.62% (inactive)
29 | Cc1csc(NC(=O)c2ccc(CNc3ccccc3)o2)n1 | 2.62 µM | 
30 | N#Cc1csc(NC(=O)c2ccc(COc3ccccc3)o2)n1 | 23.1 µM | 
31 | Cc1cc(C)c(OCC(=O)N/N=C/c2ccc[nH]2)c(C)c1 |  | activity change, negative = toxicity ([1]; at 19.5 µM (top of the series)): -14% (inactive)
32 | O=C(Nc1nc(C(F)(F)F)cs1)c1ccc(COc2ccccc2)o1 | 19.3 µM | 
33 | Cc1csc(NC(=O)c2ccc(CS(=O)(=O)c3ccccc3)o2)n1 |  | activity change, negative = toxicity ([1]; at 19.5 µM (top of the series)): 1.03% (inactive)
34 | Cc1csc(NC(=O)c2ccc(COc3cc(Cl)ccc3Cl)o2)n1 | 0.063 µM | 
35 | Cc1csc(NC(=O)c2ccc(COc3ccccc3)o2)n1 | 21.1 µM | 
36 | Cc1cccc(OCc2ccc(C(=O)Nc3nc(C)cs3)o2)c1 | 0.254 µM and 1.98 µM | 
37 | Cc1csc(NC(=O)c2ccc(COc3ccccc3F)o2)n1 | 0.089 µM | 
38 | COc1cccc(OCc2ccc(C(=O)Nc3nc(C)cs3)o2)c1 | 1.65 µM | 
39 | Cc1ccc(OCc2ccc(C(=O)Nc3nc(C)cs3)o2)cc1 | 6.79 µM | 
40 | O=C(Nc1nncs1)c1ccc(COc2ccccc2)o1 |  | activity change, negative = toxicity ([1]; at 19.5 µM (top of the series)): 8.89% (inactive)
41 | Cc1csc(NC(=O)c2ccc(COC(C)(C)C)o2)n1 |  | activity change, negative = toxicity ([1]; at 19.5 µM (top of the series)): -6.71% (inactive)
42 | Cc1csc(NC(=O)c2ccc(COc3cccc(F)c3)o2)n1 | 18.6 µM | 
43 | Cc1csc(NC(=O)c2ccoc2COc2ccccc2)n1 | 20.5 µM | 
44 | Cc1coc(NC(=O)c2ccc(COc3ccccc3)o2)n1 |  | activity change, negative = toxicity ([1]; at 19.5 µM (top of the series)): -6.36% (inactive)
45 | Cc1coc(NC(=O)/C=C/c2ccc(C(C)C)cc2)n1 |  | activity change, negative = toxicity ([1]; at 19.5 µM (top of the series)): -9.8% (inactive)
46 | Cc1csc(NC(=O)c2ccc(COc3cccc(S(C)(=O)=O)c3)o2)n1 |  | activity change, negative = toxicity ([1]; at 19.5 µM (top of the series)): -5.74% (inactive)
47 | Cc1csc(NC(=O)c2coc(COc3ccccc3)c2)n1 | 2.78 µM | 
48 | CC(C)c1ccc(/C=C/C(=O)Nc2nc(C(F)(F)F)cs2)cc1 | 8.98 µM | 
